The source made the active and inactive calls. No cut-off for these calls is given here.
How the values were obtained:
[1] = Downregulation of RANKL-induced ERK phosphorylation in mouse bone marrow macrophages after 15 mins by Western blot analysis in presence of M-CSF
Method in brief: (§1)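 Bone marrow macrophages from tibiae of 4–6-week ICR males, taken as cells adherent after 16–20 h in 50 ng/mL M-CSF. Treated with compound plus RANKL for 15 min, then lysed; phospho and total ERK, JNK and p38 detected by Western blot with ECL.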

Calvarial osteoblast [2] = assay: Effect on 1alpha,25-(OH)2D3-induced M-CSF mRNA expression in mouse calvarial osteoblasts at 5 and 10 uM after 24 hrs by RT-PCR method; type: functional, cell-based
Method in brief: (§2)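 Calvarial osteoblasts from newborn mice grown 24 h in α-MEM with 10% FBS and 0.1 μM 1α,25-(OH)2D3, with or without compound. Total RNA reverse-transcribed, then PCR for RANKL (587 bp), OPG (720 bp), M-CSF (516 bp) and GAPDH (452 bp) as control. Products run on 2% agarose with ethidium bromide; three independent experiments.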

[3] = Cytotoxicity against mouse calvarial osteoblasts assessed as cell viability at 1 to 20 uM after 2 to 4 days by MTT assay; type: cell-based; details: calvarial osteoblast
Method in brief: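 Primary calvarial osteoblasts from 1–2-day-old newborn mice (serial collagenase/dispase digests, fractions 2–5) exposed to 1, 5, 10, 20 μM for 2 days, or kept for at least 4 days with medium changed every 2–3 days; viability by MTT. Mean ± SD of three independent experiments.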

[4] = Downregulation of RANKL-induced NFATc1 levels in mouse bone marrow macrophages at 5 to 20 uM after 24 hrs by Western blot analysis in presence of M-CSF; type: functional, cell-based; details: Macrophage
Method in brief: (§3)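 Bone marrow macrophages made with 50 ng/mL M-CSF, exposed to compound and RANKL for 24 h; c-Fos and NFATc1 protein by Western blot, β-actin as loading control, ECL detection.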

[5] = Downregulation of RANKL-induced JNK phosphorylation in mouse bone marrow macrophages after 15 mins by Western blot analysis in presence of M-CSF; method in brief: as §1
[6] = Downregulation of RANKL-induced p38 MAPK phosphorylation in mouse bone marrow macrophages after 15 mins by Western blot analysis in presence of M-CSF; method in brief: as §1
[7] = molecular target: Transcription factor p65 (Mus musculus) (UniProt Q04207); assay: Downregulation of RANKL-induced p65 phosphorylation in mouse bone marrow macrophages at 5 to 20 uM after 30 mins by Western blot analysis in presence of M-CSF
Sequence of Transcription factor p65 (Mus musculus) (Q04207 whole entry): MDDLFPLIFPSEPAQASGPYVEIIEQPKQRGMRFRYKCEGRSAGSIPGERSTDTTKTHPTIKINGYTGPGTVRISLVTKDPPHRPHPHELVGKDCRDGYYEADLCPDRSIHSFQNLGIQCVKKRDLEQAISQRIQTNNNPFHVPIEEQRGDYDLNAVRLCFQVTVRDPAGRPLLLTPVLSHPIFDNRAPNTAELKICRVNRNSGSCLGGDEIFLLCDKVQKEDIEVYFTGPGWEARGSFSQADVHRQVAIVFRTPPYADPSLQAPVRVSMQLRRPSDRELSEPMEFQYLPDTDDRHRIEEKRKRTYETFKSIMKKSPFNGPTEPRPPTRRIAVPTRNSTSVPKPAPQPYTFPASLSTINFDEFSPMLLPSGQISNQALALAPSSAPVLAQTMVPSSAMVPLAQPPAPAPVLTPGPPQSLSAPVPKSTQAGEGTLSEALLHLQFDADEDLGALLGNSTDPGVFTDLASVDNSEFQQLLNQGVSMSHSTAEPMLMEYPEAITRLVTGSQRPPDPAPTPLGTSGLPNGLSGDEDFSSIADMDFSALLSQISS

Mus musculus [8] = organism: Mus musculus; assay: Decrease in 1alpha,25-(OH)2D3-induced calcium levels in hypercalcemic C57BL/6 mouse serum at […] for […]; type: functional, organism-based
Method in brief: (§4)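 C57BL/6 males, 6 weeks old, groups of five; 1α,25-(OH)2D3 given subcutaneously on three consecutive days, then PBS or compound at 25 or 100 μg/kg/day for 3 days; sacrifice on day 8. Serum calcium and phosphate by colorimetric kits, RANKL by ELISA; mean ± SD, Student's t test.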

[9] = Downregulation of RANKL-induced c-fos levels in mouse bone marrow macrophages at 5 to 20 uM after 24 hrs by Western blot analysis in presence of M-CSF; type: functional, cell-based; details: Macrophage; method in brief: as §3
Osteoclast [10] = assay: Induction of disruption of 1alpha,25-(OH)2D3/PGE2-induced F-actin ring formation in mouse osteoclasts obtained from coculturing mouse calvarial osteoblasts with mouse bone marrow macrophages at 20 uM after 48 hrs by Alexa Fluor 488-conjugated phalloidin staining based fluorescence microscopy; type: functional, cell-based
Method in brief: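 Bone marrow cells and calvarial osteoblasts cocultured 6–7 days on collagen with 0.1 μM 1α,25-(OH)2D3 or 10 μM PGE2; mature osteoclasts released with 0.2% collagenase (37 °C, 30 min). Treated 48 h, fixed in paraformaldehyde, F-actin rings stained with Alexa Fluor 488-phalloidin and viewed by fluorescence microscopy at 100×.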

[11] = Downregulation of 1alpha,25-(OH)2D3-induced RANKL mRNA expression in mouse calvarial osteoblasts at 5 and 10 uM after 24 hrs by RT-PCR method; type: functional, cell-based; details: Calvarial osteoblast; method in brief: as §2
Mus musculus [12] = assay: Decrease in 1alpha,25-(OH)2D3-induced OPG levels in hypercalcemic C57BL/6 mouse serum at 5 to 100 ug/kg/day for 5 days; type: functional, organism-based
Calvarial osteoblast [13] = assay: Inhibition of 1alpha,25-(OH)2D3-induced osteoclasts differentiation in mouse calvarial osteoblasts cocultured with mouse bone marrow macrophages incubated for 6 days by TRAP staining based microscopy; type: functional, cell-based
Method in brief: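 Bone marrow cells (1 × 10^7) cocultured 6 days with calvarial osteoblasts (1 × 10^6) in α-MEM with 10% FBS and 0.1 μM 1α,25-(OH)2D3. Cells fixed in formaldehyde and ethanol–acetone, then TRAP-stained; TRAP-positive cells with three or more nuclei counted as osteoclasts.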

Osteoclast [14] = assay: Inhibition of bone resorption in mouse osteoclasts obtained from coculturing mouse calvarial osteoblasts with mouse bone marrow macrophages assessed as inhibition of pit formation at 20 uM after 48 hrs by Mayer's hematoxylin staining based light microscopy; type: functional, cell-based
Method in brief: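 Mature osteoclasts from collagen-gel cocultures (0.1 μM 1α,25-(OH)2D3 or 10 μM PGE2; collagenase release) replated on dentin slices with compound for 48 h. Cells removed, slices stained with Mayer's hematoxylin, pits counted per slice by light microscopy at 100×; three independent experiments.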

[15] = tested on: primary calvarial osteoblasts (Mus musculus); assay: Induction of primary calvarial osteoblasts differentiation assessed as alkaline phosphatase activity at 1 to 20 uM using p-nitrophenyl phosphate as substrate after 7 to 14 days in presence of 1alpha,25-(OH)2D3
[16] = molecular target: Transcription factor p65 (Mus musculus) (UniProt Q04207); assay: Downregulation of RANKL-induced p65 nuclear translocation in mouse bone marrow macrophages at 5 to 20 uM after 30 mins by Western blot analysis in presence of M-CSF
Calvarial osteoblast [17] = assay: Effect on 1alpha,25-(OH)2D3-induced OPG mRNA expression in mouse calvarial osteoblasts at 5 and 10 uM after 24 hrs by RT-PCR method; type: functional, cell-based; method in brief: as §2
[18] = molecular target: T1, NF-kappa-B inhibitor alpha (Mus musculus) (UniProt Q9Z1E3); assay: Downregulation of RANKL-induced IkappaB alpha phosphorylation in mouse bone marrow macrophages at 5 to 20 uM after 30 mins by Western blot analysis in presence of M-CSF
T1 sequence (whole entry): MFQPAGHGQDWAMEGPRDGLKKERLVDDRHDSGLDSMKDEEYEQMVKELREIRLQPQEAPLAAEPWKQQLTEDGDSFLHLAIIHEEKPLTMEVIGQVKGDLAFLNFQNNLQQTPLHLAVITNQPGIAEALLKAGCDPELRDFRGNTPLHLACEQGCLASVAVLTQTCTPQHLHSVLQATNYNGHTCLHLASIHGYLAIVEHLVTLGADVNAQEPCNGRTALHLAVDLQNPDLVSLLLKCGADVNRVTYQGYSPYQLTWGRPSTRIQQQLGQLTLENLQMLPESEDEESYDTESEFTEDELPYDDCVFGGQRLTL

Mus musculus [19] = organism: Mus musculus; assay: Decrease in 1alpha,25-(OH)2D3-induced RANKL levels in hypercalcemic C57BL/6 mouse serum at […] […] by ELISA method; type: functional, organism-based; method in brief: as §4
[20] = tested on: primary calvarial osteoblasts (Mus musculus); assay: Induction of primary calvarial osteoblasts differentiation assessed as […] in alkaline phosphatase activity using p-nitrophenyl phosphate as substrate at 10 to 20 uM after 4 days
Mus musculus [21] = organism: Mus musculus; assay: Decrease in 1alpha,25-(OH)2D3-induced phosphate levels in hypercalcemic C57BL/6 mouse serum at […]/day […]; type: functional, organism-based; method in brief: as §4

For `C=C(C)[C@@H]1CC[C@]2(C)CC[C@]3(C)[C@H](CC[C@@H]4[C@@]5(C)CC[C@H](O)C(C)(C)[C@@H]5CC[C@]43C)[C@@H]12` [LUPEOL], the inhibition [1] was “Dose-dependent effect”, the Activity (Calvarial osteoblast [2]) was “inactive” and the Activity [3] was “Non-toxic”. The Activity [4] was “Active”, the inhibition [5] was “inactive” and the inhibition [6] was “Dose-dependent effect”. The Activity [7] was “Active”, the Activity (Mus musculus [8]) was “inactive” and the Activity [9] was “Active”. For the same molecule, the Activity (Osteoclast [10]) was “Active”, the Activity [11] was “Active” and the Activity (Mus musculus [12]) was “inactive”. The inhibition (Calvarial osteoblast [13]) was “Active”, the inhibition (Osteoclast [14]) was “Active” and the Activity [15] was “inactive”. For the same molecule, the inhibition [16] was “Active”, the Activity (Calvarial osteoblast [17]) was “inactive” and the Activity [18] was “Active”. The Activity (Mus musculus [19]) was “Active”, the Activity [20] was “Active” and the Activity (Mus musculus [21]) was “inactive”.
